Measurements published in ChEMBL document CHEMBL1932927, “Synthesis and evaluation of platelet aggregation inhibitory activity of some 3-phenyl-pyrroloquinazolinones” (Eur J Med Chem, 2012).
pIC50: −log10 of the molar value. Calls of active or inactive are those of the source. The calls are words filed in the database; no cut-off is given here.

Key:
Platelet [1] = experiment: Antiplatelet activity against human platelets assessed as inhibition of thrombin-induced platelets aggregation at 8 uM pretreated 3 mins before compound addition by aggregometer analysis; assay type: functional, cell-based
In short: (§1)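 Platelets isolated by differential centrifugation and resuspended in Tris/Hepes basal buffer pH 7.4. Exposed to compound or DMSO vehicle for 3 min, then thrombin 40 mU/mL added. Initial aggregation rate (velocity) recorded from aggregation traces. Means of four separate determinations ± S.E.M.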

Platelet [2] = experiment: Antiplatelet activity against human platelets assessed as inhibition of collagen-induced platelets aggregation at 8 uM pretreated 3 mins before compound addition by aggregometer analysis; assay type: functional, cell-based
In short: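 Washed platelets in basal buffer pH 7.4 (2-4 × 10⁸ cells/mL) preincubated 3 min with compound (8 µM) or DMSO, then stimulated with collagen […] (so in the source). Aggregation rate relative to vehicle control; means of 4 experiments ± S.E.M.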

Homo sapiens [3] = species: Homo sapiens; experiment: Inhibition of protein tyrosine kinase phosphorylation in thrombin-stimulated human platelets at 2 uM treated 3 mins before thrombin challenge by SDS/PAGE analysis
In short: (§2)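 Platelets at 300 × 10⁶ cells/mL in basal medium pretreated 3 min with 2 µM compound or DMSO, then left resting or stimulated with thrombin 40 mU/mL. Proteins run on 10% SDS/PAGE, blotted, probed with anti-phosphotyrosine PY20, detected by ECL. Actin immunoblot served as loading control. Four experiments.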

Platelet [4] = experiment: Antiplatelet activity against human platelets assessed as inhibition of phorbol-ester-induced platelets aggregation at 2 to 8 uM pretreated 3 mins before compound addition by aggregometer analysis; assay type: functional, cell-based
In short: (§3)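 Washed platelets (ACD/apyrase/prostacyclin, differential centrifugation, resuspended in Tris/Hepes basal buffer pH 7.4, 2-4 × 10⁸ cells/mL) preincubated 3 min with test agent or DMSO. Then 20 nM PMA or ionomycin added. Maximal aggregation rate after agonist taken as 100% without compound. Means of 4 experiments ± S.E.M.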

[5] = Toxicity in human platelet assessed as cell viability at 4 uM after 4 to 6 hrs by alamar blue method; assay type: cell-based
In short: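 Platelet suspensions with 1 mM NaHCO3 and 0.2% BSA kept at 37 °C under 5% CO₂ with compound for 4-6 h. Viability read fluorimetrically by Alamar Blue reduction.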

Platelet [6] = experiment: Antiplatelet activity against human platelets assessed as inhibition of thrombin-induced platelets aggregation at >4 uM pretreated 3 mins before compound addition by aggregometer analysis; assay type: functional, cell-based
[7] = Toxicity in human platelets assessed as LDH release at 4 uM after 1 hr; assay type: cell-based; conditions: platelet
In short: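 Platelets (2 × 10⁸ cells/mL) incubated 1 h at 37 °C with compound, then centrifuged 3 min at 3000 g. Supernatant LDH measured with 5 mM NADH and 50 mM pyruvate as OD decrease at 340 nm. Total LDH determined after 0.1% Triton X-100 lysis.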

Platelet [8] = experiment: Increase in cytosolic calcium level in human platelets at 2 uM using fluorescent probe fura 2 by fluorescence assay; assay type: functional, cell-based
In short: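 Cytosolic Ca²⁺ monitored with fura 2 (excitation 340/385 nm, emission 505 nm) in stirred thermostated cuvette after 2 µM compound addition alone, versus DMSO vehicle. Representative of three experiments.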

Platelet [9] = experiment: Antiplatelet activity against human platelets assessed as inhibition of Ca2+-ionophore ionomycin-induced platelets aggregation at 2 to 8 uM pretreated 3 mins before compound addition by aggregometer analysis; assay type: functional, cell-based; in short: as §3
Platelet [10] = experiment: Increase in thrombin-indcued cytosolic calcium level in human platelets at 2 uM treated 1 min before thrombin challenge using fluorescent probe fura 2 by fluorescence assay; assay type: functional, cell-based
In short: (§4)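 Fura 2-loaded platelets in stirred thermostated cuvette; excitation 340/385 nm, emission 505 nm. Compound (2 µM) or DMSO added, thrombin 40 mU/mL given 1 min or 3 min later. Also run with 0.5 mM EGTA added 1 min before compound. Traces representative of three experiments.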

Platelet [11] = experiment: Decrease in thrombin-indcued cytosolic calcium level in human platelets at 2 uM treated 3 mins before thrombin challenge using fluorescent probe fura 2 by fluorescence assay; assay type: functional, cell-based; in short: as §4
Platelet [12] = experiment: (§5) Antiplatelet activity against human platelets assessed as inhibition of thrombin-induced platelets aggregation pretreated 3 mins before compound addition by aggregometer analysis; assay type: functional, cell-based; in short: as §1
[13] = as §5; assay type: functional, cell-based; conditions: Platelet; in short: as §1
Homo sapiens [14] = species: Homo sapiens; experiment: Inhibition of protein tyrosine kinase phosphorylation in human platelets at 2 uM by SDS/PAGE analysis; in short: as §2

Compound | inhibition (Platelet [1]) | inhibition (Platelet [2]) | further results
CCn1ccc2c3c(=O)[nH]c(-c4ccccc4)nc3ccc21 | Active | Active | –
O=c1[nH]c(-c2ccccc2)nc2ccc3c(ccn3CC3CC3)c12 | Active | Active | –
CCn1ccc2c3[nH]cc(-c4ccccc4)c(=O)c3ccc21 | Active | Active | –
O=c1c(-c2ccccc2)c[nH]c2c1ccc1[nH]ccc12 | Active | Active | –
CCn1ccc2c3c(=O)c(-c4ccccc4)c[nH]c3ccc21 | Active | Active | –
O=c1c(-c2ccccc2)c[nH]c2ccc3[nH]ccc3c12 | Active | Active | –
CCn1ccc2c3c(=O)[nH]c(-c4ccc(OC)cc4)nc3ccc21 | Active | Active | –
O=c1[nH]c(-c2ccccc2)nc2ccc3[nH]ccc3c12 | Active | Active | inhibition (Homo sapiens [3]): Active; inhibition (Platelet [4]): Active; Activity [5]: Toxic; inhibition (Platelet [6]): Active; Activity [7]: Non-toxic; Activity (Platelet [8]): Active; inhibition (Platelet [9]): Active; Activity (Platelet [10]): Active; Activity (Platelet [11]): Active; inhibition (Platelet [12]): Dose-dependent effect; pIC50 [13]: 5.75; inhibition (Homo sapiens [14]): inactive
